Test results taken from PMC5900865 (Clinical Pharmacology in Drug Development, 2017).

Experiments:
[1] = system: elderly adult men and women; assay: Study 2 safety evaluation; assay type: in vivo, human; conditions: elderly population, single dose of 10 mg
Summary of the method: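 Elderly Japanese adults aged 65–85 (10 men, 10 women) were randomized 4:1, double-blind, to one oral 10 mg dose or placebo. Dosing was fasted, in the morning of day 1. Participants stayed on site days 1–5 and were discharged day 6. AEs, weight, vital signs, 12-lead ECG and haematology, chemistry, coagulation and urinalysis were recorded. TEAE incidence and intensity were compared with placebo.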

CYP2B6 = conditions: cited from earlier work
healthy adult men = assay: Study 1A safety evaluation; assay type: in vivo, human
Summary of the method: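 Randomized, double-blind, placebo-controlled study in healthy Japanese men. Single oral doses rose from 2.5 to 40 mg, doubling over 5 cohorts of 9 (2:1 drug:placebo). Each escalation followed review of safety data to day 5 and PK data to 48 h. AEs, body weight, vital signs, 12-lead ECG and haematology, chemistry, coagulation and urinalysis were recorded. TEAE incidence, intensity and drug relationship were compared with placebo.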

Compound: Cc1ccc(Sc2ccccc2N2CCNCC2)c(C)c1 [Vortioxetine, 1‐[2‐(2,4‐dimethylphenylsulfanyl)phenyl]piperazine]
- safety and tolerability [1]: safe and tolerated
- inhibitory or inducing effect in vitro (CYP2B6): No inhibitory or inducing effect
- tolerated single dose (healthy adult men; healthy men): up to 20 mg
- AEs reported (healthy adult men; single 40‐mg dose group): Seven AEs
